Measured values taken from ChEMBL document CHEMBL4616631, “Design, synthesis and evaluation of phthalide alkyl tertiary amine derivatives as promising acetylcholinesterase inhibitors with high potency and selectivity against Alzheimer's disease” (Bioorg Med Chem, 2020).

Experiments:
[1] = target: T1, Amine oxidase [flavin-containing] B (Homo sapiens, UniProt P27338); assay: Inhibition of recombinant human MAO-B expressed in baculovirus infected BTI insect cells at 10 uM using kynuramine as substrate measured after 30 mins by fluorescence based assay relative to control; conditions: 0.5 h
T1 sequence (P27338 whole entry): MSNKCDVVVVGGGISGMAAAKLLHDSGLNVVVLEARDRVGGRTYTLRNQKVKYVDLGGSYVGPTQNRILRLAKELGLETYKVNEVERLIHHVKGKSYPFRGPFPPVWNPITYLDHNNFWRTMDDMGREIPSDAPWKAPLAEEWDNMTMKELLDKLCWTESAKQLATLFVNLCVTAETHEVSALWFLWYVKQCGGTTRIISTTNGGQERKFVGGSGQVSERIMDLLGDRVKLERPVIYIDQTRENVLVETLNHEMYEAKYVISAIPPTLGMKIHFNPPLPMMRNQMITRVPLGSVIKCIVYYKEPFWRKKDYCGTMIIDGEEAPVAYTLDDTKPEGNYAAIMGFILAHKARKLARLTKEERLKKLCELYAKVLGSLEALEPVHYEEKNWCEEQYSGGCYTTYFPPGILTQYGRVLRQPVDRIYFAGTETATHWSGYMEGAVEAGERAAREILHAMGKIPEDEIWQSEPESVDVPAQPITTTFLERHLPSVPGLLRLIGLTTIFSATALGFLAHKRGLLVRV
Method in brief: (§1)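 Recombinant human MAO-A or MAO-B (7.5 µg/mL) in 100 mM potassium phosphate, pH 7.4, with 20.2 mM KCl and DMSO below 4%. Kynuramine was 45 µM for MAO-A and 30 µM for MAO-B. Incubation 30 min at 37 °C, stopped with NaOH and water, then centrifuged. Supernatant fluorescence ex 310/em 400 nm. Triplicate.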

[2] = target: Butyrylcholinesterase (BuChE) (Rattus norvegicus, UniProt Q9JKC1); assay: Inhibition of BuChE in rat serum at 50 uM using S-butylthiocholine iodide as substrate by Ellman's method relative to control; format: cell-free; conditions: probe S-butylthiocholine iodide
Chain of Butyrylcholinesterase (BuChE) (Q9JKC1 whole entry): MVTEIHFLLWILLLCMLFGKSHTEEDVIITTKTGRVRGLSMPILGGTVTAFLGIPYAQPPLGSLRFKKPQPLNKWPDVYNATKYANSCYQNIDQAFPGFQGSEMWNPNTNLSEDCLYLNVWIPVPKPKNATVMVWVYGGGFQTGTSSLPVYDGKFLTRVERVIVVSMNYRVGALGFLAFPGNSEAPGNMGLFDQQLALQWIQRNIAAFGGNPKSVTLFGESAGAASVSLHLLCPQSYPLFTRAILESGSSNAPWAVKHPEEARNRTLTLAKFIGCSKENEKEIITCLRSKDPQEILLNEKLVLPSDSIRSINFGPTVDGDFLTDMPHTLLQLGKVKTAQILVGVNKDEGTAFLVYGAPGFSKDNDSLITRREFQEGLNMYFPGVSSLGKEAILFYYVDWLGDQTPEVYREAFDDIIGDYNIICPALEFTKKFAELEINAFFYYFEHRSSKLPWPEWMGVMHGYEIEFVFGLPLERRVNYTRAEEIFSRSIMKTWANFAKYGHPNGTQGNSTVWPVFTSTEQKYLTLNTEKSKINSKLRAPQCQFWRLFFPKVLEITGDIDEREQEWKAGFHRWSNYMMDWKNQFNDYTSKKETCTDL
Method in brief: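 Rat serum (25%) as BuChE source, S-butylthiocholine iodide 1 mM, DTNB 0.2%, in 0.1 mM phosphate buffer pH 7.4, 37 °C 15 min (modified Ellman); absorbance change at 405 nm. Three independent experiments, each in triplicate.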

[3] = target: T2, Amine oxidase [flavin-containing] A (Homo sapiens, UniProt P21397); assay: Inhibition of recombinant human MAO-A expressed in baculovirus infected BTI insect cells at 10 uM using kynuramine as substrate measured after 30 mins by fluorescence based assay relative to control; conditions: 0.5 h; method in brief: as §1
T2 sequence (P21397 whole entry): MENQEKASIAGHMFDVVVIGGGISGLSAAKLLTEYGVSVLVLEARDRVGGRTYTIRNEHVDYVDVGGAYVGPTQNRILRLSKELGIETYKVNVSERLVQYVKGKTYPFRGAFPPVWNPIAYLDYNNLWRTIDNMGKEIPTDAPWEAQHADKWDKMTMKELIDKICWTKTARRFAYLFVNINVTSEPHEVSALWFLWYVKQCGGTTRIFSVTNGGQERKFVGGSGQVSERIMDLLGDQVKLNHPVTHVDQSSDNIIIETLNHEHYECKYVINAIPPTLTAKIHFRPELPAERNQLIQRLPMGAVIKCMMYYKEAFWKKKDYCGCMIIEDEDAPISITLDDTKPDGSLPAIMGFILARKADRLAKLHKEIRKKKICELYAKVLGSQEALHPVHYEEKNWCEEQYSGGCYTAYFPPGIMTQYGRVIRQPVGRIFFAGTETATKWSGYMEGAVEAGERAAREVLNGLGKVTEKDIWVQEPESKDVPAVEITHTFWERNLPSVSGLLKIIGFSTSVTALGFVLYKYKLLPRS

[4] = target: Amyloid-beta precursor protein (Homo sapiens) (UniProt P05067); assay: Inhibition of HFIP-pretreated self-induced amyloid beta (1 to 42) (unknown origin) aggregation at 25 uM measured after 24 hrs by ThT fluorescence assay relative to control
Chain of Amyloid-beta precursor protein (Homo sapiens) (P05067 whole entry): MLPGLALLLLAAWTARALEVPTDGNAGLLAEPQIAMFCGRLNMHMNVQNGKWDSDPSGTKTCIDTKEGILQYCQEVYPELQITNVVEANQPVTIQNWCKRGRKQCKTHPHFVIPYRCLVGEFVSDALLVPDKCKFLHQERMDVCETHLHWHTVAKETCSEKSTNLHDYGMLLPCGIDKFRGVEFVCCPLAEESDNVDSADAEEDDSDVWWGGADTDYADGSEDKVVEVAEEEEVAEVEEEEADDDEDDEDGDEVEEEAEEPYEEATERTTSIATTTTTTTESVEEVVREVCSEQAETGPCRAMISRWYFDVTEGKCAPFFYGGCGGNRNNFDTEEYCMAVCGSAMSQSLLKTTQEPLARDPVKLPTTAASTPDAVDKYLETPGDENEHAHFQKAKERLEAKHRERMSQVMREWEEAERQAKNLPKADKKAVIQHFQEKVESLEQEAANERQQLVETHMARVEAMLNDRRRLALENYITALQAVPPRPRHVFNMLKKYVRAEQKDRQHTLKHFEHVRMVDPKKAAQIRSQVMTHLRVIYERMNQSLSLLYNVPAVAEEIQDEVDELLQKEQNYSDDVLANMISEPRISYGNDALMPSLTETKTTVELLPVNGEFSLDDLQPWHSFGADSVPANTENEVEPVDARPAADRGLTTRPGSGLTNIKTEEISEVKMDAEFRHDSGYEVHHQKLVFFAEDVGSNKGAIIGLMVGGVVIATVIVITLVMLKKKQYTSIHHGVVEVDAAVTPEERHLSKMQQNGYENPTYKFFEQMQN
Method in brief: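 Aβ1-42 was pretreated in HFIP for 24 h at room temperature, dried, and dissolved in DMSO to a 200 µM stock. Aβ (25 µM) was incubated with compound (25 µM) at 37 °C for 24 h. ThT was added at 5 µM in glycine-NaOH, pH 8.5. Fluorescence ex 446/em 490 nm, background-subtracted; inhibition = (1−IFi/IFc)×100. Triplicate.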

Acetylcholinesterase = Acetylcholinesterase (Electrophorus electricus, UniProt O42275); assay: Inhibition of Electrophorus electricus AChE using […] as substrate incubated for 15 mins by Ellman's method
Chain of Acetylcholinesterase (O42275 whole entry): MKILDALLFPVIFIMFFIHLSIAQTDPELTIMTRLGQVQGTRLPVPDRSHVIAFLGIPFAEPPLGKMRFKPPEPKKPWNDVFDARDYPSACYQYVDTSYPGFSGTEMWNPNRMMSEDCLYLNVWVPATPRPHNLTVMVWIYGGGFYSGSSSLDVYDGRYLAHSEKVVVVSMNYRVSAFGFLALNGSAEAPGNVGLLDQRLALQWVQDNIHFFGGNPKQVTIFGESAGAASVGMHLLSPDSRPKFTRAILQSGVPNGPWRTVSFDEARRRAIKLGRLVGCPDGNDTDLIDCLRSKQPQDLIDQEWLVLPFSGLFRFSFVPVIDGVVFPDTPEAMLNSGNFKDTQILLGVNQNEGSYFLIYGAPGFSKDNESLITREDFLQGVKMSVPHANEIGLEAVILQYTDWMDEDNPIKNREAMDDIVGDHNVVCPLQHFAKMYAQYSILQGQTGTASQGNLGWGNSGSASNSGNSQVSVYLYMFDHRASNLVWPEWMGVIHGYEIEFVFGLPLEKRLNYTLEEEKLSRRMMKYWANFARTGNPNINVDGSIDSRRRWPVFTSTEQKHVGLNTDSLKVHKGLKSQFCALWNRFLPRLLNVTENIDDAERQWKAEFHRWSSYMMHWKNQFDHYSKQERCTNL

[5] = Antioxidant activity assessed as trolox equivalent of AAPH-induced radical scavenging activity at 5 uM preincubated for 15 mins followed by AAPH addition measured every min for 90 mins by ORAC-FL assay; format: functional
Method in brief: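 ORAC-FL in 75 mM phosphate buffer, pH 7.4. Sample at 5 µM was preincubated with fluorescein (150 nM final) for 15 min at 37 °C, then AAPH was added (12 mM final). Fluorescence (ex 485/em 535 nm) was read every minute for 90 min. […] Triplicate, at least three independent assays.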

Compound | inhibition at 10 µM [1] [%] | inhibition at 50 µM [2] [%] | inhibition at 10 µM [3] [%] | inhibition [4] [%] | IC50 (Acetylcholinesterase) [nM] | Activity [5] [µMequiv/µM]
CCN(CC)CCCCC1OC(=O)c2cc(OC)c(OC)cc21 (stereo unspecified) | 21.5 | 5.1 | 2.45 | 15 | 14700 | 0.31
CCN(CCC/C=C1\OC(=O)c2cc(OC)c(OC)cc21)Cc1ccc(N(C)C)cc1 | 8.86 | 13.6 | 12.9 | 22 | 23400 | 2.75
CCN(CCCCC1OC(=O)c2cc(OC)c(OC)cc21)Cc1ccc(N(C)C)cc1 (stereo unspecified) | 9.47 | 6.2 | 12.1 | < 5 | 24900 | 2.59
CCN(CCC/C=C1/OC(=O)c2cc(OC)c(OC)cc21)Cc1ccccc1OC | 4.8 | 19.1 | 27.1 | 19 | 800 | 0.53
CCN(CCCCC/C=C1/OC(=O)c2cc(OC)c(OC)cc21)Cc1ccccc1N(C)C | 7.3 | 35.2 | 28 | 13 | 890 | 1.2
CCN(CCCCC1OC(=O)c2cc(OC)c(OC)cc21)Cc1ccccc1N(C)C (stereo unspecified) | 15 | 44.8 | 17.8 | 15.3 | 260 | 0.43
CCN(CCCCC1OC(=O)c2cc(OC)c(OC)cc21)Cc1ccccc1OC (stereo unspecified) | 10.4 | 29.8 | 27.8 | 13.8 | 370 | 0.74
CCN(CC)CCC/C=C1/OC(=O)c2cc(OC)c(OC)cc21 | 19.7 | 4.19 | 5.77 | 15.1 | 6260 | 0.22
COc1cc2c(cc1OC)C(CCCCN(C)Cc1ccccc1)OC2=O (stereo unspecified) | 6.4 | 11.5 | 8 | 8.9 | 350 | 0.29
COc1cc2c(cc1OC)C(CCCCN1CCCCC1)OC2=O (stereo unspecified) | 34.7 | 8.14 | 1.92 | < 5 | 15800 | 0.22
CCN(CCCCCCC1OC(=O)c2cc(OC)c(OC)cc21)Cc1ccccc1N(C)C (stereo unspecified) | 13.4 | 40.5 | 14.3 | 7.66 | 1240 | 0.6
COc1ccccc1CN(C)CCC/C=C1\OC(=O)c2cc(OC)c(OC)cc21 | 10.3 | 16.8 | 2.9 | 15.1 | 1640 | 0.44
COc1cc2c(cc1OC)/C(=C\CCCN1CCCCC1)OC2=O | 38.8 | 26.9 | 1.52 | 11.3 | 440 | 0.32
CCN(CCC/C=C1/OC(=O)c2cc(OC)c(OC)cc21)Cc1ccc(N(C)C)cc1 | 17 | 14.1 | 12.7 | 21.7 | 13800 | 2.89
COc1ccccc1CN(C)CCC/C=C1/OC(=O)c2cc(OC)c(OC)cc21 | 9.44 | 21.9 | 4.9 | 19.1 | 410 | 0.38
CCN(CCC/C=C1\OC(=O)c2cc(OC)c(OC)cc21)Cc1ccccc1 | 13.8 | 17.3 | 10.4 | 17 | 360 | 0.36
COc1cc2c(cc1OC)/C(=C\CCCN(C)Cc1ccccc1)OC2=O | 1.09 | 27.3 | 17.9 | 8.6 | 640 | 0.49
CCN(CCC/C=C1\OC(=O)c2cc(OC)c(OC)cc21)Cc1ccccc1N(C)C | 9.9 | 40.5 | 29.1 | 15.4 | 210 | 0.78
CCN(CCC/C=C1\OC(=O)c2cc(OC)c(OC)cc21)Cc1ccccc1OC | 12 | 18.7 | 26.7 | 23.8 | 1540 | 0.94
CCN(CCCCC1OC(=O)c2cc(OC)c(OC)cc21)Cc1ccccc1 (stereo unspecified) | 5.51 | 23.1 | 7.1 | 15.6 | 580 | 0.23
CCN(CCC/C=C1/OC(=O)c2cc(OC)c(OC)cc21)Cc1ccccc1N(C)C | 2.1 | 43.1 | 30 | 8.2 | 350 | 1.07
